The source made the active and inactive calls. No cut-off for these calls is given here.
Assays:
[1] = molecular target: T1, Glutamate NMDA receptor (Rattus norvegicus) (UniProt P35439+Q00959+Q00960+Q00961+Q62645+Q8VHN2+Q9R1M7); settings: Brain, Brain membranes
[2] = Displacement of [3H]kainic acid from kainate receptor in rat brain membranes; format: cell membranes
[3] = molecular target: T1, Glutamate NMDA receptor (Rattus norvegicus); experiment: Antagonist activity at NMDA receptor in rat cortical membranes assessed as inhibition of [3H]MK801 binding in presence of glutamate and glycine; format: cell membranes
[4] = molecular target: Metabotropic glutamate receptor 2 (Homo sapiens, UniProt Q14416); experiment: Displacement of [3H]LY341495 from human mGluR2 receptor expressed in BHK cells
[5] = molecular target: Metabotropic glutamate receptor 4 (Homo sapiens, UniProt Q14833); experiment: Displacement of [3H]L-AP4 from human mGluR4 receptor expressed in BHK cells
[6] = Displacement of [3H]AMPA from AMPA receptor in rat brain membranes; format: cell membranes
Rattus norvegicus = organism: Rattus norvegicus; experiment: Agonist activity at NMDA receptor in rat cortical membranes up to 1 mM by [3H]MK801 binding assay; format: cell membranes
Method in brief: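 [3H]MK801 binding to rat cortical membranes; agonist action read as potentiation of [3H]MK801 binding relative to basal, with glutamate/glycine as reference stimulants of binding.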

[7] = molecular target: Metabotropic glutamate receptor 5 (Homo sapiens, UniProt P41594); experiment: Displacement of [3H]Quisqualate from human mGluR5 receptor expressed in BHK cells; format: cell-based
[8] = molecular target: Metabotropic glutamate receptor 1 (Homo sapiens, UniProt Q13255); experiment: Displacement of [3H]Quisqualate from human mGluR1A receptor expressed in BHK cells; format: cell-based
Metabotropic glutamate receptor 1, sequence (Q13255 whole entry): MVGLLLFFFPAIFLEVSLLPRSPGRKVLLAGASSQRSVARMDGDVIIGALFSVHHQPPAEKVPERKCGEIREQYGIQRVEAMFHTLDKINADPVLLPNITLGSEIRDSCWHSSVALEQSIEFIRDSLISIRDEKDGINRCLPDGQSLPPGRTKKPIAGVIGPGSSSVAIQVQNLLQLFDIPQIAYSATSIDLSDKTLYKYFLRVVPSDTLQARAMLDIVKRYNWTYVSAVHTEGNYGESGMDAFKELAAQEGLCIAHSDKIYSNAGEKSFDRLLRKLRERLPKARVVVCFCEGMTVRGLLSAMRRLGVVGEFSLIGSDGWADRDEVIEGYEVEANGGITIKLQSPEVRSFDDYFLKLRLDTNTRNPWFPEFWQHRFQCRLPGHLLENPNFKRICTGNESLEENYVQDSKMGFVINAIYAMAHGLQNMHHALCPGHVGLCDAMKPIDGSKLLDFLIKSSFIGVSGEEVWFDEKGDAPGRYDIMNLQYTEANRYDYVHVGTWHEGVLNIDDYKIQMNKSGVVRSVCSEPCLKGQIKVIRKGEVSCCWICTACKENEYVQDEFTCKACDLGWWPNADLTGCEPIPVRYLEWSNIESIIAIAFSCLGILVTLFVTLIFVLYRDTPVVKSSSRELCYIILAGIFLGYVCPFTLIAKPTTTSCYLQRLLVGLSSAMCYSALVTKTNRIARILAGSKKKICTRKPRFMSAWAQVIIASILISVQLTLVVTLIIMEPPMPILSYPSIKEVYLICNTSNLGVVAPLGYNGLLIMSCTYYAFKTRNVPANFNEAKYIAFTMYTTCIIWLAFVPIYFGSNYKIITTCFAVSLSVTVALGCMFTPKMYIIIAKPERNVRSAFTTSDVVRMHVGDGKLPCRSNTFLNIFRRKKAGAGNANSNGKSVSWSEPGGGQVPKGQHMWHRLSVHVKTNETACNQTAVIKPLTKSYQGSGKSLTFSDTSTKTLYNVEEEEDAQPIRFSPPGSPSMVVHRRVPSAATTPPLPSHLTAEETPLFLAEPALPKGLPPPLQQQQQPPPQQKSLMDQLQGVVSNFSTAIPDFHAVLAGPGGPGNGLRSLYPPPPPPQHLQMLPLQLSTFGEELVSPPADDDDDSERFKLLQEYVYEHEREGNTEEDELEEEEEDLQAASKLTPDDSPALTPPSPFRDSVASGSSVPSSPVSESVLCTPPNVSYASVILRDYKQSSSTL

Metabotropic glutamate receptor 4, sequence (Q14833 whole entry): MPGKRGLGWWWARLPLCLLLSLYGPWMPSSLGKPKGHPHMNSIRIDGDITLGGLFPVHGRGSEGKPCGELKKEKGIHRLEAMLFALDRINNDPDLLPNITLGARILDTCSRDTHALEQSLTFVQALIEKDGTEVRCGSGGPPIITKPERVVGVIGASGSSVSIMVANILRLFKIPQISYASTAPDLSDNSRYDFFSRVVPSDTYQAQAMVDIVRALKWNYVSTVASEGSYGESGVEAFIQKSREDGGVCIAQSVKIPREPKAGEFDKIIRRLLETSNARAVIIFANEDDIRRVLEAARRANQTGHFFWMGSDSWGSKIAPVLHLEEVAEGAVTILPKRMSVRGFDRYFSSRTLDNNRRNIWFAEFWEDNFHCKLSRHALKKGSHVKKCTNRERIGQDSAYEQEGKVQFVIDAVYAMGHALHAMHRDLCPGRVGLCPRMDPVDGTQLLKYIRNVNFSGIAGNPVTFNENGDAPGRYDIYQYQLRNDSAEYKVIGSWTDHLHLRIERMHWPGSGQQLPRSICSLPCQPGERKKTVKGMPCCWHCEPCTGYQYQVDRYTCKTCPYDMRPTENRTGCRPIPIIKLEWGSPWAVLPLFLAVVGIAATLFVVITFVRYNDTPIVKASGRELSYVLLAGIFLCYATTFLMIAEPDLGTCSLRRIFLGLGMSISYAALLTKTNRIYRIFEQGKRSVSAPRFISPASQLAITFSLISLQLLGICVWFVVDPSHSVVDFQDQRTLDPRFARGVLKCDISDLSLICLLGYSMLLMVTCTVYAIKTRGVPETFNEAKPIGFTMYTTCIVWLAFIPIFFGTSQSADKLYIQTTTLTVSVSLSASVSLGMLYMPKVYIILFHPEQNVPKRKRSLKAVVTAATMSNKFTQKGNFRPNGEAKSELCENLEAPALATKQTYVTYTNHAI
Metabotropic glutamate receptor 5, sequence (P41594 whole entry): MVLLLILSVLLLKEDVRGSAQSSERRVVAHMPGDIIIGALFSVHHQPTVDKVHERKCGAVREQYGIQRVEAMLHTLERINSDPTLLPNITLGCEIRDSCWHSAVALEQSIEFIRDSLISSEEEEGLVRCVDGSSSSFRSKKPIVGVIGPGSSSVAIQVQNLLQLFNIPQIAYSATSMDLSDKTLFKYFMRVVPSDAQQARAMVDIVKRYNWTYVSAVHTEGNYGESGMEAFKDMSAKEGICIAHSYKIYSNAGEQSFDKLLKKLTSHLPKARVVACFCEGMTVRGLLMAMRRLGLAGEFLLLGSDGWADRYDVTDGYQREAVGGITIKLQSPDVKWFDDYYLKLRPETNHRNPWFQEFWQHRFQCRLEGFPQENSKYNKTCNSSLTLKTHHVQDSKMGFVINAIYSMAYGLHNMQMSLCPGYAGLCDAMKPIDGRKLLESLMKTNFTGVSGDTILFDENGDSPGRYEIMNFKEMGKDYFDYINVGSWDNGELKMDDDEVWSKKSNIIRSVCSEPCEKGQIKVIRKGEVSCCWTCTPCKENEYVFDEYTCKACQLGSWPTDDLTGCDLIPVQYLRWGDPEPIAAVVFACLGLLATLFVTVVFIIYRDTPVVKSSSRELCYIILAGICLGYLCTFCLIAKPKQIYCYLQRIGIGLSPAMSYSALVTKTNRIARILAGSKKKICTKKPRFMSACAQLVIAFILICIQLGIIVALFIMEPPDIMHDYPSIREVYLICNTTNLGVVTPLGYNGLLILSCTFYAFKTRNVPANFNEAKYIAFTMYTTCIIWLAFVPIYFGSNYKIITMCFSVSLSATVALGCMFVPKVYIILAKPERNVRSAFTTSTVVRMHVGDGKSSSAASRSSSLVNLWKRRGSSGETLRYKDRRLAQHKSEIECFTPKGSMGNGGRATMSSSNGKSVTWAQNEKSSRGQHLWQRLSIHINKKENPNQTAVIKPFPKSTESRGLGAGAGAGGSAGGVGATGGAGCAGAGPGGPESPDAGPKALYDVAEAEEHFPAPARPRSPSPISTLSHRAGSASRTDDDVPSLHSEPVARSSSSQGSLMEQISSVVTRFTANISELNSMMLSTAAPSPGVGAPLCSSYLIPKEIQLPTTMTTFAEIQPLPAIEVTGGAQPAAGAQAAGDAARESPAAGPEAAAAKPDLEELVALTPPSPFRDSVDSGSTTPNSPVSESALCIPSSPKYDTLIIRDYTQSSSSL
Metabotropic glutamate receptor 2, sequence (Q14416 whole entry): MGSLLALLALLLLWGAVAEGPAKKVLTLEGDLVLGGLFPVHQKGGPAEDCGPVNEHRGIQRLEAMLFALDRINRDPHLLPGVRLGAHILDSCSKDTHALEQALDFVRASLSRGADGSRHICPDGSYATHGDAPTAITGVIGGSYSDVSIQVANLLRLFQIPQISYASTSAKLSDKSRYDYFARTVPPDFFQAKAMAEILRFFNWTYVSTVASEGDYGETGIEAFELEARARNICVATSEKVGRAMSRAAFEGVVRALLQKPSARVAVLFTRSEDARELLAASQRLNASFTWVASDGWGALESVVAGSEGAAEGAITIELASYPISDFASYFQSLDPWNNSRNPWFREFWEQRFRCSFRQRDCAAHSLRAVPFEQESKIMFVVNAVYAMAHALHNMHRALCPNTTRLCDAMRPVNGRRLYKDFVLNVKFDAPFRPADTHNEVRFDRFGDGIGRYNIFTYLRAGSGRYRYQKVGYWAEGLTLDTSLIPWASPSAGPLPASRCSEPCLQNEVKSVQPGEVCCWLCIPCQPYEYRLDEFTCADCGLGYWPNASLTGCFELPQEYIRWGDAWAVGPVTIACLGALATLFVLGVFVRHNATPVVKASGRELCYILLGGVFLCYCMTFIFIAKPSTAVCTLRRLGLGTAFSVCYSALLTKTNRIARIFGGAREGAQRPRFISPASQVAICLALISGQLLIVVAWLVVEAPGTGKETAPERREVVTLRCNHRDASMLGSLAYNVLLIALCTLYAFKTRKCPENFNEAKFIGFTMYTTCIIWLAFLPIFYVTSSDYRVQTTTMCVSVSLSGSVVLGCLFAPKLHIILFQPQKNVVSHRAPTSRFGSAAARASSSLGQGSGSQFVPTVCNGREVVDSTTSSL

Q: Which logKi [1] does the source give for `N[C@@H](CC12CC(C(=O)O)(C1)C2)C(=O)O` here?
A: 2.48

Q: And the Ki (Glutamate NMDA receptor)?
A: > 300 µM

Q: And the Ki [2]?
A: > 300 µM

Q: What about the Activity [3] of the same compound?
A: inactive

Q: And the Ki [4]?
A: > 1000 µM

Q: What about the Ki [5] of the same compound?
A: > 1000 µM

Q: And the Ki [6]?
A: > 300 µM

Q: What about the Activity (Rattus norvegicus) of the same compound?
A: inactive

Q: What about the Ki [7] of the same compound?
A: > 300 µM

Q: And the Ki [8]?
A: > 1000 µM

Q: Which Activity [3] does the source give for `O=C(O)[C@H]1CN(CCCP(=O)(O)O)CCN1` here?
A: 103 nM

Q: For `N[C@@H](CCP(=O)(O)O)C(=O)O`, which Ki (Glutamate NMDA receptor) is on record?
A: > 300 µM

Q: And the Ki [2]?
A: > 1000 µM

Q: And the Ki [4]?
A: > 1000 µM

Q: And the Ki [5]?
A: 0.16 µM

Q: And the Ki [6]?
A: > 1000 µM

Q: And the Ki [7]?
A: > 1000 µM

Q: And the Ki [8]?
A: > 1000 µM

Q: With `N[C@H](CC12CC(C(=O)O)(C1)C2)C(=O)O` as the compound, how does the logKi [1] read?
A: 1.46

Q: And the Ki (Glutamate NMDA receptor)?
A: 29 µM

Q: What about the Ki [2] of the same compound?
A: > 300 µM

Q: And the Activity [3]?
A: inactive

Q: And the Ki [4]?
A: > 1000 µM

Q: And the Ki [5]?
A: > 1000 µM

Q: What about the Ki [6] of the same compound?
A: > 300 µM

Q: And the Activity (Rattus norvegicus)?
A: inactive

Q: What about the Ki [7] of the same compound?
A: 336 µM

Q: What about the Ki [8] of the same compound?
A: 210 µM

— ChEMBL document CHEMBL1139317, “Design, synthesis and biological evaluation of novel bicyclo[1.1.1]pentane-based omega-acidic amino acids as glutamate receptors ligands” (Bioorg Med Chem, 2009)
